Experiments:
Staphylococcus aureus [1] = experiment: Antibacterial activity against Staphylococcus aureus ATCC 6538 after 24 hrs by microdilution method; assay type: functional; details: ATCC 6538, 24 h
Procedure, shortened: (§1)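 Broth microdilution in 96-well plates. Bacterial suspensions were adjusted in sterile saline to 1.0 × 10⁵ CFU/ml, prepared daily and kept at 4 °C. Compound was added to LB broth with 1.0 × 10⁴ CFU per well and shaken at 160 rpm for 24 h at […] (so in the source). MIC is the lowest concentration with no visible growth under a binocular microscope. OD655 was also read. Duplicate, repeated three times.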

Bacillus cereus [2] = experiment: Antibacterial activity against clinical isolate of Bacillus cereus after 24 hrs by microdilution method; assay type: functional; procedure, shortened: as §1
Micrococcus flavus [3] = experiment: Antibacterial activity against Micrococcus flavus ATCC 10240 after 24 hrs by microdilution method; assay type: functional; details: ATCC 10240, 24 h; procedure, shortened: as §1
Listeria monocytogenes [4] = experiment: Antibacterial activity against Listeria monocytogenes NCTC 7973 after 24 hrs by microdilution method; assay type: functional; details: NCTC 7973, 24 h; procedure, shortened: as §1
Pseudomonas aeruginosa [5] = experiment: Antibacterial activity against Pseudomonas aeruginosa ATCC 27853 after 24 hrs by microdilution method; assay type: functional; details: ATCC 27853, 24 h; procedure, shortened: as §1
Salmonella typhimurium [6] = experiment: Antibacterial activity against Salmonella Typhimurium ATCC 13311 after 24 hrs by microdilution method; assay type: functional, Salmonella enterica subsp. enterica serovar Typhimurium; details: Salmonella enterica, ATCC 13311, 24 h; procedure, shortened: as §1
Escherichia coli [7] = experiment: Antibacterial activity against Escherichia coli ATCC 35210 after 24 hrs by microdilution method; assay type: functional; details: ATCC 35210, 24 h; procedure, shortened: as §1
Enterococcus faecalis [8] = experiment: Antibacterial activity against Enterococcus faecalis isolated from human after 24 hrs by microdilution method; assay type: functional; procedure, shortened: as §1
Staphylococcus aureus [9] = experiment: Antibacterial activity against Staphylococcus aureus ATCC 6538 incubated for 24 hrs followed by serial sub-cultivation for 24 hrs by microdilution method; assay type: functional; details: ATCC 6538, 24 h
Procedure, shortened: (§2)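 MBC: after the 24 h LB broth microdilution (1.0 × 10⁴ CFU per well, 160 rpm), wells were serially sub-cultured into fresh broth plates and incubated a further 24 h. MBC is the lowest concentration with no visible growth, taken as 99.5% killing of the original inoculum. Duplicate, repeated three times.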

Bacillus cereus [10] = experiment: Antibacterial activity against clinical isolate of Bacillus cereus incubated for 24 hrs followed by serial sub-cultivation for 24 hrs by microdilution; assay type: functional; procedure, shortened: as §2
Micrococcus flavus [11] = experiment: Antibacterial activity against Micrococcus flavus ATCC 10240 incubated for 24 hrs followed by serial sub-cultivation for 24 hrs by microdilution; assay type: functional; details: ATCC 10240, 24 h; procedure, shortened: as §2
Listeria monocytogenes [12] = experiment: Antibacterial activity against Listeria monocytogenes NCTC 7973 incubated for 24 hrs followed by serial sub-cultivation for 24 hrs by microdilution; assay type: functional; details: NCTC 7973, 24 h; procedure, shortened: as §2
Pseudomonas aeruginosa [13] = experiment: Antibacterial activity against Pseudomonas aeruginosa ATCC 27853 incubated for 24 hrs followed by serial sub-cultivation for 24 hrs by microdilution; assay type: functional; details: ATCC 27853, 24 h; procedure, shortened: as §2
Salmonella typhimurium [14] = experiment: Antibacterial activity against Salmonella Typhimurium ATCC 13311 incubated for 24 hrs followed by serial sub-cultivation for 24 hrs by microdilution; assay type: functional, Salmonella enterica subsp. enterica serovar Typhimurium; details: Salmonella enterica, ATCC 13311, 24 h; procedure, shortened: as §2
Escherichia coli [15] = experiment: Antibacterial activity against Escherichia coli ATCC 35210 incubated for 24 hrs followed by serial sub-cultivation for 24 hrs by microdilution; assay type: functional; details: ATCC 35210, 24 h; procedure, shortened: as §2
Enterococcus faecalis [16] = experiment: Antibacterial activity against Enterococcus faecalis isolated from human incubated for 24 hrs followed by serial sub-cultivation for 24 hrs by microdilution; assay type: functional; procedure, shortened: as §2
Aspergillus ochraceus [17] = experiment: Antifungal activity against Aspergillus ochraceus ATCC 12066 after 72 hrs by serial dilution technique; assay type: functional; details: ATCC 12066, 72 h
Procedure, shortened: (§3)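 Modified microdilution in 96-well plates. Fungi were kept on malt agar at 4 °C. Spores were washed off in sterile 0.85% saline with 0.1% Tween 80. Compounds were dissolved at 1 mg/ml in 5% DMSO with 0.1% Tween 80 and added to malt broth with inoculum. Plates were shaken at 160 rpm for 72 h at 28 °C. Duplicate, repeated three times.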

Aspergillus niger [18] = experiment: Antifungal activity against Aspergillus niger ATCC 6275 after 72 hrs by serial dilution technique; assay type: functional; details: ATCC 6275, 72 h; procedure, shortened: as §3
Aspergillus flavus [19] = experiment: Antifungal activity against Aspergillus flavus ATCC 9643 after 72 hrs by serial dilution technique; assay type: functional; details: ATCC 9643, 72 h; procedure, shortened: as §3
Talaromyces funiculosus [20] = experiment: Antifungal activity against Penicillium funiculosum ATCC 36839 after 72 hrs by serial dilution technique; assay type: functional; details: ATCC 36839, 72 h; procedure, shortened: as §3
Penicillium ochrochloron [21] = experiment: Antifungal activity against Penicillium ochrochloron ATCC 9112 after 72 hrs by serial dilution technique; assay type: functional; details: ATCC 9112, 72 h; procedure, shortened: as §3
Trichoderma viride [22] = experiment: Antifungal activity against Trichoderma viride IAM 5061 after 72 hrs by serial dilution technique; assay type: functional; details: IAM 5061, 72 h; procedure, shortened: as §3
Candida albicans [23] = experiment: Antifungal activity against Candida albicans isolated from human after 72 hrs by serial dilution technique; assay type: functional; procedure, shortened: as §3
Aspergillus ochraceus [24] = experiment: Antifungal activity against Aspergillus ochraceus ATCC 12066 incubated for 72 hrs followed by serial sub-cultivation for 72 hrs by serial dilution technique; assay type: functional; details: ATCC 12066, 72 h
Procedure, shortened: (§4)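 MFC: material from 72 h malt broth microdilution wells was serially sub-cultured into fresh broth plates and incubated a further 72 h at 28 °C. Fungicidal concentration is taken from growth after sub-culture. Duplicate, repeated three times.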

Aspergillus fumigatus [25] = experiment: Antifungal activity against Aspergillus fumigatus isolated from human incubated for 72 hrs followed by serial sub-cultivation for 72 hrs by serial dilution technique; assay type: functional; procedure, shortened: as §4
Aspergillus niger [26] = experiment: Antifungal activity against Aspergillus niger ATCC 6275 incubated for 72 hrs followed by serial sub-cultivation for 72 hrs by serial dilution technique; assay type: functional; details: ATCC 6275, 72 h; procedure, shortened: as §4
Aspergillus flavus [27] = experiment: Antifungal activity against Aspergillus flavus ATCC 9643 incubated for 72 hrs followed by serial sub-cultivation for 72 hrs by serial dilution technique; assay type: functional; details: ATCC 9643, 72 h; procedure, shortened: as §4
Talaromyces funiculosus [28] = experiment: Antifungal activity against Penicillium funiculosum ATCC 36839 incubated for 72 hrs followed by serial sub-cultivation for 72 hrs by serial dilution technique; assay type: functional; details: ATCC 36839, 72 h; procedure, shortened: as §4
Penicillium ochrochloron [29] = experiment: Antifungal activity against Penicillium ochrochloron ATCC 9112 incubated for 72 hrs followed by serial sub-cultivation for 72 hrs by serial dilution technique; assay type: functional; details: ATCC 9112, 72 h; procedure, shortened: as §4
Trichoderma viride [30] = experiment: Antifungal activity against Trichoderma viride IAM 5061 incubated for 72 hrs followed by serial sub-cultivation for 72 hrs by serial dilution technique; assay type: functional; details: IAM 5061, 72 h; procedure, shortened: as §4
Candida albicans [31] = experiment: Antifungal activity against Candida albicans isolated from human incubated for 72 hrs followed by serial sub-cultivation for 72 hrs by serial dilution technique; assay type: functional; procedure, shortened: as §4
Pseudomonas aeruginosa [32] = experiment: Ratio of ampicillin MIC to compound MIC for Pseudomonas aeruginosa ATCC 27853; assay type: functional
Aspergillus ochraceus [33] = experiment: Ratio of bifonazole to compound for Aspergillus ochraceus ATCC 12066; assay type: functional
Aspergillus niger [34] = experiment: Ratio of bifonazole to compound for Aspergillus niger ATCC 6275; assay type: functional
Talaromyces funiculosus [35] = experiment: Ratio of bifonazole to compound for Penicillium funiculosum ATCC 36839; assay type: functional
Penicillium ochrochloron [36] = experiment: Ratio of bifonazole to compound for Penicillium ochrochloron ATCC 9112; assay type: functional
Trichoderma viride [37] = experiment: Ratio of bifonazole to compound for Trichoderma viride IAM 5061; assay type: functional
Candida albicans [38] = experiment: Ratio of bifonazole to compound for Candida albicans isolated from human; assay type: functional
Aspergillus ochraceus [39] = experiment: Ratio of ketoconazole to compound for Aspergillus ochraceus ATCC 12066; assay type: functional
Aspergillus fumigatus [40] = experiment: Ratio of ketoconazole to compound for Aspergillus fumigatus isolated from human; assay type: functional
Penicillium ochrochloron [41] = experiment: Ratio of ketoconazole to compound for Penicillium ochrochloron ATCC 9112; assay type: functional
Candida albicans [42] = experiment: Ratio of ketoconazole to compound for Candida albicans isolated from human; assay type: functional
Aspergillus ochraceus [43] = experiment: Antifungal activity against Aspergillus ochraceus after 72 hrs by serial dilution technique

CNc1nc(C)c(C(=O)/C=C/c2ccc(F)cc2)s1
10: Ratio (Pseudomonas aeruginosa [32]) | Ratio (Aspergillus ochraceus [33]) | Ratio (Aspergillus niger [34]) | Ratio (Talaromyces funiculosus [35]) | Ratio (Penicillium ochrochloron [36]) | Ratio (Trichoderma viride [37]) | Ratio (Candida albicans [38]) | Ratio (Aspergillus ochraceus [39]) | Ratio (Aspergillus fumigatus [40]) | Ratio (Penicillium ochrochloron [41]) | Ratio (Candida albicans [42])
54.3 µM: MIC (Salmonella typhimurium [6]) | MIC (Escherichia coli [7]) | MIC (Enterococcus faecalis [8]) | MBC (Bacillus cereus [10])
111 µM: MBC (Pseudomonas aeruginosa [13])
36.2 µM: MIC (Bacillus cereus [2]) | MIC (Aspergillus ochraceus [17]) | MIC (Aspergillus niger [18]) | MIC (Aspergillus flavus [19]) | MIC (Talaromyces funiculosus [20]) | MIC (Penicillium ochrochloron [21]) | MIC (Aspergillus ochraceus [43])
72.5 µM: MIC (Staphylococcus aureus [1]) | MIC (Pseudomonas aeruginosa [5]) | MBC (Staphylococcus aureus [9]) | MBC (Micrococcus flavus [11]) | MBC (Salmonella typhimurium [14]) | MBC (Escherichia coli [15]) | MBC (Enterococcus faecalis [16]) | MIC (Trichoderma viride [22]) | MIC (Candida albicans [23]) | MFC (Aspergillus ochraceus [24]) | MFC (Aspergillus fumigatus [25]) | MFC (Aspergillus niger [26]) | MFC (Talaromyces funiculosus [28]) | MFC (Penicillium ochrochloron [29])
32.6 µM: MIC (Micrococcus flavus [3])
90.6 µM: MIC (Listeria monocytogenes [4]) | MBC (Listeria monocytogenes [12]) | MFC (Aspergillus flavus [27]) | MFC (Trichoderma viride [30]) | MFC (Candida albicans [31])

CNc1nc(C)c(C(=O)/C=C/c2cccc(F)c2)s1
51.3 µM: MIC (Candida albicans [23])
18.1 µM: MIC (Micrococcus flavus [3])
72.5 µM: MIC (Staphylococcus aureus [1]) | MIC (Bacillus cereus [2]) | MIC (Salmonella typhimurium [6]) | MBC (Micrococcus flavus [11]) | MBC (Pseudomonas aeruginosa [13]) | MBC (Escherichia coli [15]) | MBC (Enterococcus faecalis [16]) | MFC (Aspergillus ochraceus [24]) | MFC (Aspergillus fumigatus [25]) | MFC (Aspergillus niger [26]) | MFC (Talaromyces funiculosus [28]) | MFC (Penicillium ochrochloron [29]) | MFC (Trichoderma viride [30]) | MFC (Candida albicans [31])
54.3 µM: MIC (Pseudomonas aeruginosa [5]) | MIC (Escherichia coli [7]) | MIC (Enterococcus faecalis [8]) | MIC (Aspergillus niger [18])
10: Ratio (Pseudomonas aeruginosa [32]) | Ratio (Aspergillus ochraceus [33]) | Ratio (Aspergillus niger [34]) | Ratio (Talaromyces funiculosus [35]) | Ratio (Penicillium ochrochloron [36]) | Ratio (Trichoderma viride [37]) | Ratio (Candida albicans [38]) | Ratio (Aspergillus ochraceus [39]) | Ratio (Aspergillus fumigatus [40]) | Ratio (Penicillium ochrochloron [41]) | Ratio (Candida albicans [42])
36.2 µM: MIC (Aspergillus ochraceus [17]) | MIC (Aspergillus flavus [19]) | MIC (Talaromyces funiculosus [20]) | MIC (Penicillium ochrochloron [21]) | MIC (Trichoderma viride [22]) | MIC (Aspergillus ochraceus [43])
90.6 µM: MIC (Listeria monocytogenes [4]) | MBC (Staphylococcus aureus [9]) | MBC (Bacillus cereus [10]) | MBC (Listeria monocytogenes [12]) | MBC (Salmonella typhimurium [14]) | MFC (Aspergillus flavus [27])

CNc1nc(C)c(C(=O)/C=C/c2cccc(Br)c2)s1
89 µM: MIC (Listeria monocytogenes [4]) | MBC (Listeria monocytogenes [12])
74.2 µM: MIC (Pseudomonas aeruginosa [5]) | MIC (Escherichia coli [7]) | MIC (Enterococcus faecalis [8]) | MBC (Staphylococcus aureus [9]) | MBC (Bacillus cereus [10]) | MBC (Pseudomonas aeruginosa [13]) | MBC (Salmonella typhimurium [14]) | MBC (Escherichia coli [15]) | MBC (Enterococcus faecalis [16]) | MFC (Aspergillus flavus [27])
44.5 µM: MIC (Aspergillus niger [18]) | MIC (Candida albicans [23])
10: Ratio (Pseudomonas aeruginosa [32]) | Ratio (Aspergillus ochraceus [33]) | Ratio (Aspergillus niger [34]) | Ratio (Talaromyces funiculosus [35]) | Ratio (Penicillium ochrochloron [36]) | Ratio (Trichoderma viride [37]) | Ratio (Candida albicans [38]) | Ratio (Aspergillus ochraceus [39]) | Ratio (Aspergillus fumigatus [40]) | Ratio (Penicillium ochrochloron [41]) | Ratio (Candida albicans [42])
99.3 µM: MIC (Bacillus cereus [2])
29.7 µM: MIC (Aspergillus ochraceus [17]) | MIC (Aspergillus flavus [19]) | MIC (Talaromyces funiculosus [20]) | MIC (Penicillium ochrochloron [21]) | MIC (Trichoderma viride [22]) | MIC (Aspergillus ochraceus [43])
59.3 µM: MIC (Staphylococcus aureus [1]) | MIC (Salmonella typhimurium [6]) | MBC (Micrococcus flavus [11]) | MFC (Aspergillus ochraceus [24]) | MFC (Aspergillus fumigatus [25]) | MFC (Aspergillus niger [26]) | MFC (Talaromyces funiculosus [28]) | MFC (Penicillium ochrochloron [29]) | MFC (Trichoderma viride [30]) | MFC (Candida albicans [31])
14.8 µM: MIC (Micrococcus flavus [3])

From ChEMBL document CHEMBL1926569, “Novel (E)-1-(4-methyl-2-(alkylamino)thiazol-5-yl)-3-arylprop-2-en-1-ones as potent antimicrobial agents” (2011)
